Screening data: PubChem BioAssay, several laboratories
MT1-MMP txn act – MT1-MMP promoter reporter activation – cell-based, luciferase luminescence, primary screen; HT1080 MT1-MMP promoter luciferase reporter, overnight; hits give high values; activation factor at 10 µM; actives 0.16% (n = 86,000); AID 750, 2007;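 active means activation factor of at least 2 for MT1-MMP transcription at 10 µM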
MMP13 inh – human MMP13 inhibitors, primary screen, biochemical, FRET peptide cleavage; Collagenase 3 (Homo sapiens), P45452; MMP-13 fTHP FRET cleavage, Mca fluorescence; inhibition, % at 4 µM; actives 0.07% (n = 65,000); AID 570, 2006;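 active means inhibition above the mean of compound-free control plate wells plus 3 SD, cut at about 14% in these data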;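 further: 0% = DMSO wells and 100% = wells with reference MMP-13 inhibitor after basal subtraction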
WNV protease inh – inhibitors of WNV NS2B-NS3 protease, primary screen, biochemical, fluorogenic substrate; actives 0.18% (n = 65,000); Genome polyprotein (West Nile virus), P06935; z-score (test concentration not listed); fluorogenic substrate Ex360/Em465; hits give low values; in the data active means z-score below about -3
Target sequence (P06935 1371-1501 limits assumed): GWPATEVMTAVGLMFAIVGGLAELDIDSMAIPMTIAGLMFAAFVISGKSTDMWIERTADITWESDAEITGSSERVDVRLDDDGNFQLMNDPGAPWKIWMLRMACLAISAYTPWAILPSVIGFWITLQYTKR
Target sequence (P06935 1502-1679 limits assumed): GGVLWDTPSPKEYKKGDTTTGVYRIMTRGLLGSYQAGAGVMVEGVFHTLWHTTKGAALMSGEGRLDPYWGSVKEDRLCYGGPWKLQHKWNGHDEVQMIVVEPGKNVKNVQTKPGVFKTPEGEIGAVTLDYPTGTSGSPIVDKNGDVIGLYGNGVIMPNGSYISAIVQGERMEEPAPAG
SF-1 act – activators of human SF-1, primary screen, cell-based, CHO-K1, Gal4-SF-1 LBD, luciferase luminescence; Steroidogenic factor 1 (Homo sapiens), Q13285; CHO-K1 Gal4-SF-1 LBD luciferase reporter; % increase over DMSO SF-1-specific signal; activation, % at 10 µM; actives 1.9% (n = 65,000); AID 522, 2006;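 active means activation above the mean activation of all tested compounds plus 3 SD, cut at about 50% in these data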
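Assay system – CHO-K1 cells with Gal4–hSF-1 LBD chimera plus Gal4-driven luciferase · Quantity – 4,000 cells per well · Times – compound added 1 h post-seeding, 20 h exposure at 37 °C, 5% CO2 · Measured by – luciferase light emission · Benchmarks – DMSO and mock-transfected background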
RORa activator – activators of orphan receptor RORA, primary screen, cell-based, luminescence. CHO-K1 Gal4-RORA LBD luciferase reporter; percent increase over mock-subtracted basal signal. actives 1.5% (n = 65,000). Nuclear receptor ROR-alpha (Homo sapiens), P35398. activation, % at 10 µM;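 active means activation above the mean of all tested compounds plus 3 SD, cut at about 49% in these data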;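 further: 0% = DMSO-treated RORA cells and 100% = added signal equal to DMSO minus mock-transfected cells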
* = called active by the depositor; . = no result shown. Only some compounds are listed: those with a hit (about 2.3% of all), similar ones and a draw of the others.

SMILES	MT1-MMP txn act	MMP13 inh	WNV protease inh	SF-1 act	RORa activator
O=C(Nc1ccc(Cl)cc1)c1ccc2c(c1)OCO2	1.5	3	1.2	31	9
CC(C)OCCCNS(=O)(=O)c1ccc2ccccc2c1	1.1	.	.	.	.
C=CCSc1n[nH]c(-c2ccc(OCCC)cc2)n1	1.1	4	-0.81	55*	62*
CC(C)N(C(=O)c1ccccc1-c1ccccc1)C(C)C	1.1	.	.	.	.
O=C(COc1ccc(Cl)cc1Cl)NC(=O)N1CCCCC1	0.9	14*	-1.6	37	8
c1ccc(-c2cnnc(N3CCCCC3)n2)cc1	1.3	2	0.47	14	58*
O=C(O)CCCC(=O)Nc1ccc(Br)cc1C(=O)O	1	2	0.24	0	-7
Cc1c(-c2nc(N)nc(Nc3ccc(F)cc3)n2)oc2ccccc12	1.7	0	0.3	78*	74*
c1ccc2nc3c(nc2c1)[nH]c1ccccc13	1.2	3	-1.5	81*	50*
CCOC(=O)C1=C(C)N(CCCC(=O)O)C(=O)NC1c1ccccc1OS(=O)(=O)c1ccc2ccccc2c1 (stereo unspecified)	1.2	.	.	.	.
Cc1ccc(-c2nc(Nc3ccccc3)n[nH]2)cc1	1.8	-7	1.3	64*	63*
O=C(Nc1ccc2c(c1)OCO2)c1cccc(Cl)c1	1.2	6	0.86	67*	30
c1ccc(-n2ncc3c(N4CCC5(CC4)OCCO5)ncnc32)cc1	1.6	.	.	.	.
O=C(Nc1ccc2c(c1)OCCO2)c1ccc(S(=O)(=O)N2CCCCC2)cc1	1.6	-2	-0.0018	14	17
CC1(C)CC(=O)C(C=Nc2ccc3[nH]ncc3c2)=C(O)C1	1.3	-9	1.7	79*	18
Cc1sc2nc3n(c(=O)c2c1C)Cc1ccccc1-3	1.9	-10	1.7	56*	73*
COc1ccc(-c2cn3c(C)c(C(=O)NCCN4CCOCC4)sc3n2)cc1	1.3	2	-2.5	10	-11
CCCn1c(SCC(=O)Nc2sc(C)c(C)c2C(=O)OC)nc2c1c(=O)n(C)c(=O)n2C	1.2	-2	-3.8*	2	-19
COc1ccc(-c2nnc(SCc3ccccc3)n2N)cc1	1.8	2	-0.69	66*	39
COc1ccc(CSc2nc(C)cc(=O)[nH]2)cc1	1.2	25*	-1.6	6	-10
Cc1ccccc1NC(=O)c1ocnc1C	1.1	7	1.9	6	8
COc1ccc(-n2nnnc2SCc2nc3ccccc3s2)cc1	1.6	.	.	.	.
Cn1c(-c2ccccc2)cnc1SCc1nc2ccccc2c(=O)[nH]1	0.9	-4	0.23	69*	29
Cc1ccc(C2=Nc3ccccc3NC(C)(c3ccc(C)o3)C2)o1 (stereo unspecified)	1.2	-4	0.58	106*	53*
Cc1ccc(CNC(=O)C2(C)Oc3ccccc3NC2=O)cc1 (stereo unspecified)	0.9	.	.	.	.
SMILES	MT1-MMP txn act	MMP13 inh	WNV protease inh	SF-1 act	RORa activator
c1ccc(Cn2c(SCc3nc4ccccc4s3)nnc2-c2ccco2)cc1	1.3	1	-1.3	7	2
COc1ccc(-c2nc(-c3ccncc3)no2)cc1OC	1.5	8	1.5	74*	68*
CC1=C(C(=O)OCc2ccccc2)C(c2ccccc2OC(=O)c2cccs2)NC(=O)N1CCCC(=O)O (stereo unspecified)	1.2	.	.	.	.
CCn1cc(Br)c(C(=O)NC(C)c2ccccc2)n1 (stereo unspecified)	1.1	4	-0.99	-7	-1
COc1cccc(CNC(=O)C2CCCN(S(=O)(=O)c3c(C)[nH]c(=O)[nH]c3=O)C2)c1 (stereo unspecified)	1.2	.	.	.	.
Cc1c(C(=O)NCc2ccco2)sc2nc(-c3ccccc3)cn12	1.1	-6	-0.63	52*	87*
Cc1ccc(-c2csc3nnc(SCC(=O)Nc4cccc(C)n4)n23)cc1	1.1	-6	1.6	4	18
CCC(=O)N1CCc2cc(Br)cc(S(=O)(=O)CC(=O)OC)c21	1	3	-4.8*	2	-19
Cc1ccc2nc3ccc(N4CCCC4)nn3c(=O)c2c1	1.4	-10	-0.58	46	54*
COC(=O)[C@@]1(Cc2ccc(OC)cc2)[C@H]2c3cc(C(=O)N(C)C)n(Cc4ccc(C)c(F)c4F)c3C[C@H]2CN1C(=O)c1ccccc1	1.1	.	.	.	.
Cc1csc(NC(=O)c2sc3nc(-c4cccs4)ccc3c2N)n1	0.6	-35	-0.38	50*	38
CCc1ccc(NC(=O)c2ccc3nc(N)sc3c2)cc1	1.5	.	.	.	.
COc1ccc(OC)c(NS(=O)(=O)c2ccc(Cl)s2)c1	1	-8	-0.19	-8	1
CCOC(=O)c1c(C)[nH]c(C(=O)COC(=O)C2CC2C)c1C (stereo unspecified)	1.1	-11	-0.64	54*	38
O=C(O)c1ccccc1-c1nc2ccccc2c(=O)[nH]1	1.3	-1	-0.26	-8	17
O=C(Nc1ccc(F)c(F)c1)c1ccc2c(c1)OCO2	1.3	-3	-0.2	66*	24
CCSc1nnc(-c2ccc(Cl)cc2Cl)o1	1.1	1	-1.4	54*	40
COc1ccc2oc(C(=O)C3CC3)c(N)c2c1	1.5	-17	-0.32	74*	68*
CC1(C)CC(=O)C(C=Nc2ccc(O)cc2)=C(O)C1	1.3	-2	-0.67	51*	36
Cc1csc(-c2coc3cc(O)cc(C)c3c2=O)n1	1.7	-5	0.48	68*	66*
Cc1ccc2nc(NCc3ccccc3)[nH]c2c1	0.7	-5	-0.26	68*	37
CNc1nc(N2CCc3ccccc32)ncc1F	1.5	9	0.65	75*	41
CC(C)Oc1ccc(CNC(=S)N/N=C/c2ccc([N+](=O)[O-])cc2)cc1	1	.	.	.	.
CCN(CC)C(=O)c1sc2nc(-c3ccc(OC)cc3)cn2c1C	1.5	-1	-0.69	80*	98*
O=C(O)CC(c1ccc(Cl)cc1)N1C(=O)CCC1=O (stereo unspecified)	1.1	3	-1.4	-3	-17
SMILES	MT1-MMP txn act	MMP13 inh	WNV protease inh	SF-1 act	RORa activator
O=C(Nc1ccc(-c2cn3ccsc3n2)cc1)C1CC1	0.8	2	1.5	61*	8
O=C(Nc1cccnc1)c1cccnc1	1	0	-0.12	10	-18
CCNC(=O)CSc1nc2ccccc2c(=O)n1-c1cc(OC)ccc1OC	1.2	.	.	.	.
COC(=O)c1ccc(C(NC(=O)OCc2ccccc2)/C(=C/[C@@H](C)C(=O)NCc2ccccc2)C(F)(F)F)cc1 (stereo partly specified)	1.1	.	.	.	.
COC(=O)[C@@]1(Cc2ccccc2)[C@H]2c3cc(C(=O)N4CCCC4)n(CCO)c3C[C@H]2CN1C(=O)c1ccccc1	1.2	.	.	.	.
CCOc1ccc2nc(N3CCCCCC3)sc2c1	1.2	1	0.91	58*	36
c1ccc(Cn2c(-c3ccco3)nc3nc4ccccc4nc32)cc1	1.6	-410	-0.56	82*	75*
CC(C)(C)c1ccc(-c2conc2N)cc1	1	5	-0.34	52*	23
